One data set has as its system Coxsackievirus B3. The data set can be described thus: Antiviral activity against Coxsackie virus B3 […] infected in human HeLa cells assessed as reduction of virus-induced cytopathic effect by MTT assay. Format: functional, organism-based, Nancy. In a few lines:
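HeLa monolayers were exposed to 100 TCID₅₀ of CVB3 […] together with serial 2-fold compound dilutions below CC₅₀, in DMEM with 2% serum. Uninfected and untreated infected wells served as controls. Plates were kept at 37 °C in humidified CO₂ until virus control CPE peaked, then read by MTT. IC₅₀ is the concentration reducing CPE by 50%, as mean of three independent experiments.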
Background: Cytopathic effects are the visible damage that an infection or toxin causes in cultured cells.

The nature of data set [1]: Therapeutic index, CC50 for human HeLa cells to IC50 for Coxsackie virus B3 […]. Format: cell-based. The following applies: read-out: Ratio CC50/IC50. In a few lines: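 TI is CC₅₀ divided by IC₅₀. CC₅₀ comes from a 48 h HeLa MTT viability assay; IC₅₀ comes from an MTT-read CPE-inhibition assay with 100 TCID₅₀ CVB3 […] in HeLa cells. Both use DMEM with 2% serum at 37 °C and are means of three independent experiments.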

A short description of data set [2]: Cytotoxicity against human HeLa cells after 48 hrs by MTT assay. It is filed as cell-based. In a few lines: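 HeLa monolayers were treated with compound at 200–6.25 µg/mL in DMEM with 2% serum for 48 h at 37 °C. MTT (0.5 mg/mL in PBS) was added for 4 h, then DMSO for 30 min at room temperature, and OD was read at 570/630 nm. CC₅₀ was taken from the mean dose-response curve of three independent experiments.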

Where [3] appears, read: Enterovirus B, Nancy, HeLa, read-out: IC50.

Structures are written as SMILES. In brackets after ≈: the same amount, converted by molar mass.

For `C[C@@H]1CO[C@@]2(C[C@@H]1OC(=O)c1ccc(O)cc1)O[C@@H]1C[C@@H](C(=O)O[C@@H]3O[C@H](CO)[C@@H](O)[C@H](O)[C@H]3O[C@@H]3O[C@H](CO)[C@@H](O)[C@H](O)[C@H]3O)C[C@@H](O)[C@]1(O)C2=O` [4'-HYDROXYPHYLLAEMBLICIN B], in the data set with Coxsackievirus B3 (hela), the IC50 entry is recorded as “Not Active”.
Consider `COC(=O)[C@H]1C[C@@H](O)[C@]2(O)C(=O)[C@]3(C[C@H](OC(=O)c4ccccc4)[C@H](C)CO3)O[C@@H]2C1` [PHYLLAEMBLIC ACID METHY ESTER], for which, in the data set with Coxsackievirus B3 (setting [3]), the IC50 came to 21.8 µg/mL (≈ 50.2 µM). Besides, the selectivity ratio in data set [1] was 9.8. In data set [2], this molecule displayed a 50% cytotoxic concentration (CC50) at 48 h of 214 µg/mL (≈ 492 µM).
On to `C[C@@H]1CO[C@@]2(C[C@@H]1OC(=O)c1ccccc1)O[C@@H]1C[C@@H](C(=O)O)C[C@@H](O)[C@]1(O)C2=O` [PHYLLAEMBLIC ACID], for which the IC50 entry in the data set with Coxsackievirus B3 (hela) is recorded as “Not Active”.
As to `C[C@@H]1CO[C@@]2(C[C@@H]1OC(=O)c1ccccc1)O[C@@H]1C[C@@H](C(=O)O[C@@H]3O[C@H](CO)[C@@H](O)[C@H](O)[C@H]3O)C[C@@H](O)[C@]1(O)C2=O` [PHYLLAEMBLICIN A], the IC50 entry in the data set on Coxsackievirus B3 (hela) is “Not Active”.
Turning to `C[C@@H]1CO[C@@]2(C[C@@H]1OC(=O)c1ccccc1)O[C@@H]1C[C@@H](C(=O)O[C@@H]3O[C@H](CO)[C@@H](O)[C@H](O)[C@H]3O[C@@H]3O[C@H](CO)[C@@H](O)[C@H](O)[C@H]3O)C[C@@H](O)[C@]1(O)C2=O` [PHYLLAEMBLICIN B], in the data set on Coxsackievirus B3 (setting [3]), the IC50 came out at 7.8 µg/mL (≈ 10.5 µM). Further, the selectivity ratio in data set [1] was determined as 6.4. In data set [2], this molecule gave a CC50 at 48 h of 50.2 µg/mL (≈ 67.4 µM).
With `C[C@@H]1CO[C@@]2(C[C@@H]1OC(=O)c1ccccc1)O[C@@H]1C[C@@H](C(=O)O[C@@H]3O[C@H](CO)[C@@H](O)[C@H](O)[C@H]3O[C@@H]3O[C@H](CO)[C@@H](O)[C@H](O)[C@H]3O[C@@H]3OC[C@@H](O)[C@@H](O)[C@@H]3O)C[C@@H](O)[C@]1(O)C2=O` [PHYLLAEMBLICIN C], in the data set on Coxsackievirus B3 (setting [3]), the IC50 was found to be 11 µg/mL (≈ 12.5 µM). The selectivity ratio in data set [1] is 6.2. The molecule further had a CC50 at 48 h in data set [2] of 67.7 µg/mL (≈ 77.2 µM).
As for `C[C@@H]1CO[C@@]2(C[C@@H]1OC(=O)c1ccccc1)O[C@@H]1C[C@@H](C(=O)O[C@@H]3O[C@H](CO)[C@@H](O)[C@H](O)[C@H]3O[C@@H]3O[C@H](CO)[C@@H](O)[C@H](O)[C@H]3O[C@@H]3OC[C@H](O)[C@@H](O)[C@@H]3O)C[C@@H](O)[C@]1(O)[C@H]2O` [PHYLLAEMBLICIN E], the concentration for half-maximal inhibition (IC50) result in the data set with Coxsackievirus B3 (hela) is listed as “Not Active”.
Still for that read-out and setting: the value for `C[C@@H]1CO[C@@]2(C[C@@H]1OC(=O)c1ccccc1)O[C@@H]1C[C@@H](C(=O)OC[C@H]3O[C@@H](O[C@H]4[C@H](OC(=O)[C@H]5C[C@@H](O)[C@]6(O)C(=O)[C@]7(C[C@H](OC(=O)c8ccccc8)[C@H](C)CO7)O[C@@H]6C5)O[C@H](CO)[C@@H](O)[C@@H]4O)[C@H](O)[C@@H](O)[C@@H]3O)C[C@@H](O)[C@]1(O)C2=O` [PHYLLAEMBLICIN F] was “Not Active”.
With `NC(=O)c1ncn([C@@H]2O[C@H](CO)[C@@H](O)[C@H]2O)n1` [RIBAVIRIN], the half-maximal inhibitory concentration (IC50) in the data set on Coxsackievirus B3 (setting [3]) came out at 20.3 µg/mL (≈ 83.1 µM). Moreover, the selectivity ratio in data set [1] was 21. Besides, the CC50 at 48 h in data set [2] came out at 426 µg/mL (≈ 1740 µM).

What is called IC50 is the point on the concentration scale where inhibition reaches its midpoint. What is called CC50 is the concentration at which the toxic effect on the cells reaches its halfway point. A higher CC50 goes with better tolerance by the cells.

Source of the values: ChEMBL document CHEMBL1152344, “Anti-coxsackie virus B3 norsesquiterpenoids from the roots of Phyllanthus emblica” (J Nat Prod, 2009).
